Measured values from ChEMBL document CHEMBL1149663, “Design, synthesis and biological evaluation of 1,4-benzodiazepine-2,5-dione-based HDAC inhibitors” (Bioorg Med Chem Lett, 2007).
The source made the active and inactive calls. No cut-off for these calls is given here.

How the values were obtained:
[1] = (§1) Antiproliferative activity against H661 cells after 48 hrs by XTT assay; format: functional, cell-based; conditions: Homo sapiens, NCI-H661, 48 h
Outline: (§2)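 Non-small cell lung cancer H661 cells were treated for 48 h, and proliferation was read by XTT assay as % of untreated control. Each analogue was run in three to four independent experiments, each in triplicate. IC50 was taken from the proliferation curves as the concentration giving 50% inhibition of proliferation.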

[2] = Antiproliferative activity against H661 cells at 5 uM after 48 hrs by XTT assay; format: functional, Homo sapiens, NCI-H661; outline: as §2
NCI-H661 = assay: as §1; format: functional, cell-based; conditions: Homo sapiens; outline: as §2

Structure (SMILES) | IC50 [1] [µM] | Activity [2] [%] | Activity (NCI-H661)
O=C(CC/C=C/CN1C(=O)c2ccccc2N(Cc2ccccc2)C(=O)[C@@H]1Cc1ccccc1)NO | 8 | 80 | 
CN1C(=O)[C@H](Cc2ccccc2)N(CCCCCC(=O)NO)C(=O)c2ccccc21 |  |  | inactive
Cc1cc(C)cc(CN2C(=O)[C@H](Cc3ccccc3)N(C/C=C/CCC(=O)NO)C(=O)c3ccccc32)c1 | 17 |  | 
Cc1cc(C)cc(CN2C(=O)[C@H](Cc3ccccc3)N(CCCCCC(=O)NO)C(=O)c3ccccc32)c1 | 8 | 80 | 
CC(/C=C/C(=O)NO)=C\[C@@H](C)C(=O)c1ccc(N(C)C)cc1 [TRICHOSTATIN] | 0.085 |  | 
O=C(CCCCCN1C(=O)c2ccccc2N(Cc2cccc3ccccc23)C(=O)[C@@H]1Cc1ccccc1)NO | 16 |  | 
O=C(CCCCCN1C(=O)c2ccccc2N(Cc2ccccc2)C(=O)[C@@H]1Cc1ccccc1)NO | 6 | 40 | 
